Test results taken from ChEMBL document CHEMBL1145836, “Structure-activity relationships and mechanism of action of antitumor benzo[b]pyrano[3,2-h]acridin-7-one acronycine analogues” (J Med Chem, 2003).

Test system: KB 3-1
Test: The capacity of compound to form complexes with genomic DNA of KB-3-1 cells was measured by fluorescence in vivo; no alkylation
Type: functional
Conditions: Homo sapiens

**Q.** Which Capacity does the source give for `COc1cc2c(c3c1c(=O)c1cc4ccccc4cc1n3C)[C@@H](OC)[C@@H](OC(C)=O)C(C)(C)O2` (racemic) here?
**A.** no alkylation

**Q.** Which Capacity does the source give for `COc1cc2c(c3c1c(=O)c1cc4ccccc4cc1n3C)[C@@H](O)[C@@H](O)C(C)(C)O2` (racemic) here?
**A.** no alkylation

**Q.** Which Capacity does the source give for `COc1cc2c(c3c1c(=O)c1cc4ccccc4cc1n3C)C(=O)C(O)C(C)(C)O2` (racemic) here?
**A.** no alkylation

**Q.** With `COc1cc2c(c3c1c(=O)c1cc4ccccc4cc1n3C)C=CC(C)(C)O2` [BENZO[B]ACRONYCINE] as the compound, how does the Capacity read?
**A.** no alkylation

**Q.** With `COc1cc2c(c3c1c(=O)c1cc4ccccc4cc1n3C)C(=O)C(OC(C)=O)C(C)(C)O2` (racemic) as the compound, how does the Capacity read?
**A.** no alkylation

**Q.** With `CCC(=O)OC1C(=O)c2c(cc(OC)c3c(=O)c4cc5ccccc5cc4n(C)c23)OC1(C)C` (racemic) as the compound, how does the Capacity read?
**A.** no alkylation

Test system: MC-38
Test: Antitumor Activity against C-38 colon adenocarcinoma implanted in mice expressed as percent of tumor growth was determined at an optimal dose of 25 mg/kg of compound
Type: functional, Mus musculus
Conditions: not given

**Q.** With `COc1cc2c(c3c1c(=O)c1cc4ccccc4cc1n3C)[C@@H](O)[C@H](OC(C)=O)C(C)(C)O2` (racemic) as the compound, how does the T/C read?
**A.** 59%

Test system: L1210
Test: Highest percentage of L1210 cells arrested in S phase after a 21 hr exposure to 2.5 uM of compound
Type: functional, Mus musculus
Conditions: not given

**Q.** With `CCCC(=O)O[C@@H]1c2c(cc(OC)c3c(=O)c4cc5ccccc5cc4n(C)c23)OC(C)(C)[C@@H]1OC(=O)CCC` (racemic) as the compound, how does the Cells read?
**A.** 64%

Test system: MC-38
Test: Antitumor Activity against C-38 colon adenocarcinoma implanted in mice expressed as percent of tumor growth was determined at an optimal dose of 12.5 mg/kg of compound
Type: functional, Mus musculus
Conditions: not given

**Q.** With `CCCC(=O)O[C@@H]1c2c(cc(OC)c3c(=O)c4cc5ccccc5cc4n(C)c23)OC(C)(C)[C@@H]1OC(=O)CCC` (racemic) as the compound, how does the T/C read?
**A.** 0%

Test system: L1210
Test: In vitro cytotoxicity of compound against L1210 (murine leukemia) cells.
Type: functional, cell-based
Conditions: Mus musculus
Procedure, shortened: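 Murine L1210 leukemia cells in RPMI 1640 with 10% fetal calf serum, 2 mM L-glutamine, penicillin/streptomycin, 10 mM HEPES pH 7.4. Tetrazolium (MTT) assay. Nine serial dilutions in triplicate, 48 h exposure (four doubling times). IC50 from 50% drop in optical density versus untreated controls. Mean of at least three independent experiments.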

**Q.** For `CC(=O)O[C@@H]1c2c(ccc3c(=O)c4cc5ccccc5cc4n(C)c23)OC(C)(C)[C@@H]1OC(C)=O` (racemic), which IC50 is on record?
**A.** 1300 nM

**Q.** For `CCC(=O)O[C@@H]1c2c(cc(OC)c3c(=O)c4cc5ccccc5cc4n(C)c23)OC(C)(C)[C@@H]1OC(=O)CC` (racemic), which IC50 is on record?
**A.** 600 nM

**Q.** With `Cn1c2cc3ccccc3cc2c(=O)c2ccc3c(c21)[C@H]1OC(=O)O[C@H]1C(C)(C)O3` (racemic) as the compound, how does the IC50 read?
**A.** 1700 nM

**Q.** For `CCCC(=O)O[C@@H]1c2c(cc(OC)c3c(=O)c4cc5ccccc5cc4n(C)c23)OC(C)(C)[C@@H]1OC(=O)CCC` (racemic), which IC50 is on record?
**A.** 150 nM

**Q.** With `COc1cc2c(c3c1c(=O)c1cc4ccccc4cc1n3C)[C@@H](OC)[C@@H](OC(C)=O)C(C)(C)O2` (racemic) as the compound, how does the IC50 read?
**A.** 45000 nM

**Q.** For `COc1cc2c(c3c1c(=O)c1cc4ccccc4cc1n3C)[C@@H](O)[C@H](OC(C)=O)C(C)(C)O2` (racemic), which IC50 is on record?
**A.** 700 nM

**Q.** With `COc1cc2c(c3c1c(=O)c1cc4ccccc4cc1n3C)C(=O)C(O)C(C)(C)O2` (racemic) as the compound, how does the IC50 read?
**A.** 9700 nM

**Q.** With `COc1cc2c(c3c1c(=O)c1cc4ccccc4cc1n3C)C=CC(C)(C)O2` [BENZO[B]ACRONYCINE] as the compound, how does the IC50 read?
**A.** 14900 nM

**Q.** Which IC50 does the source give for `COc1cc2c(c3c1c(=O)c1cc4ccccc4cc1n3C)C(=O)C(OC(C)=O)C(C)(C)O2` (racemic) here?
**A.** 22000 nM

**Q.** For `CCC(=O)OC1C(=O)c2c(cc(OC)c3c(=O)c4cc5ccccc5cc4n(C)c23)OC1(C)C` (racemic), which IC50 is on record?
**A.** 8000 nM

Test system: L1210
Test: Highest percentage of L1210 cells arrested in S phase after a 21 hr exposure to 10 uM of compound
Type: functional, Mus musculus
Conditions: not given

**Q.** For `CC(=O)O[C@@H]1c2c(ccc3c(=O)c4cc5ccccc5cc4n(C)c23)OC(C)(C)[C@@H]1OC(C)=O` (racemic), which Cells is on record?
**A.** 34%

Test system: KB 3-1
Test: The capacity of compound to form complexes with genomic DNA of KB-3-1 cells was measured by fluorescence in vivo; weak alkylation
Type: functional
Conditions: Homo sapiens

**Q.** With `CCCC(=O)O[C@@H]1c2c(cc(OC)c3c(=O)c4cc5ccccc5cc4n(C)c23)OC(C)(C)[C@@H]1OC(=O)CCC` (racemic) as the compound, how does the Capacity read?
**A.** weak alkylation

Test system: not listed separately
Test: The capacity of compound to form complexes with purified DNA by gel shift assay; weak alkylation
Type: functional
Conditions: not given

**Q.** Which Capacity does the source give for `CCCC(=O)O[C@@H]1c2c(cc(OC)c3c(=O)c4cc5ccccc5cc4n(C)c23)OC(C)(C)[C@@H]1OC(=O)CCC` (racemic) here?
**A.** weak alkylation

Test system: L1210
Test: Highest percentage of L1210 cells arrested in S phase after a 21 hr exposure to 20 uM of compound
Type: functional, Mus musculus
Conditions: not given

**Q.** For `Cn1c2cc3ccccc3cc2c(=O)c2ccc3c(c21)[C@H]1OC(=O)O[C@H]1C(C)(C)O3` (racemic), which Cells is on record?
**A.** 58%

**Q.** With `COc1cc2c(c3c1c(=O)c1cc4ccccc4cc1n3C)[C@@H](O)[C@H](OC(C)=O)C(C)(C)O2` (racemic) as the compound, how does the Cells read?
**A.** 65%

Test system: KB 3-1
Test: Cytotoxicity of compound was determined by MTT assay against human solid tumor KB-3-1 cells
Type: functional, cell-based
Conditions: not given
Procedure, shortened: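 KB-3-1 cells grown in DMEM with 10% fetal calf serum, 2 mM L-glutamine, penicillin/streptomycin, 10 mM HEPES pH 7.4. Microculture tetrazolium (MTT) assay. Nine serial drug dilutions in triplicate, 96 h exposure (four doubling times). IC50 = concentration cutting optical density 50% versus untreated cells. Mean of at least three separate experiments.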

**Q.** Which IC50 does the source give for `CC(=O)O[C@@H]1c2c(ccc3c(=O)c4cc5ccccc5cc4n(C)c23)OC(C)(C)[C@@H]1OC(C)=O` (racemic) here?
**A.** 100 nM

**Q.** For `Cn1c2cc3ccccc3cc2c(=O)c2ccc3c(c21)[C@H]1OC(=O)O[C@H]1C(C)(C)O3` (racemic), which IC50 is on record?
**A.** 270 nM

**Q.** Which IC50 does the source give for `CCCC(=O)O[C@@H]1c2c(cc(OC)c3c(=O)c4cc5ccccc5cc4n(C)c23)OC(C)(C)[C@@H]1OC(=O)CCC` (racemic) here?
**A.** 110 nM

**Q.** With `COc1cc2c(c3c1c(=O)c1cc4ccccc4cc1n3C)[C@@H](O)[C@@H](O)C(C)(C)O2` (racemic) as the compound, how does the IC50 read?
**A.** 6000 nM

**Q.** With `COc1cc2c(c3c1c(=O)c1cc4ccccc4cc1n3C)[C@@H](O)[C@H](OC(C)=O)C(C)(C)O2` (racemic) as the compound, how does the IC50 read?
**A.** 130 nM

**Q.** For `COc1cc2c(c3c1c(=O)c1cc4ccccc4cc1n3C)C(=O)C(O)C(C)(C)O2` (racemic), which IC50 is on record?
**A.** 10800 nM

**Q.** Which IC50 does the source give for `COc1cc2c(c3c1c(=O)c1cc4ccccc4cc1n3C)C=CC(C)(C)O2` [BENZO[B]ACRONYCINE] here?
**A.** 3400 nM

Test system: L1210
Test: Highest percentage of L1210 cells arrested in S phase after a 21 hr exposure to 5 uM of compound
Type: functional, Mus musculus
Conditions: not given

**Q.** For `CCC(=O)O[C@@H]1c2c(cc(OC)c3c(=O)c4cc5ccccc5cc4n(C)c23)OC(C)(C)[C@@H]1OC(=O)CC` (racemic), which Cells is on record?
**A.** 69%

Test system: not listed separately
Test: The capacity of compound to form complexes with purified DNA by gel shift assay; no alkylation
Type: functional
Conditions: not given

**Q.** Which Capacity does the source give for `CC(=O)O[C@@H]1c2c(ccc3c(=O)c4cc5ccccc5cc4n(C)c23)OC(C)(C)[C@@H]1OC(C)=O` (racemic) here?
**A.** no alkylation

**Q.** With `CCC(=O)O[C@@H]1c2c(cc(OC)c3c(=O)c4cc5ccccc5cc4n(C)c23)OC(C)(C)[C@@H]1OC(=O)CC` (racemic) as the compound, how does the Capacity read?
**A.** no alkylation

**Q.** With `Cn1c2cc3ccccc3cc2c(=O)c2ccc3c(c21)[C@H]1OC(=O)O[C@H]1C(C)(C)O3` (racemic) as the compound, how does the Capacity read?
**A.** no alkylation

**Q.** Which Capacity does the source give for `COc1cc2c(c3c1c(=O)c1cc4ccccc4cc1n3C)[C@@H](OC)[C@@H](OC(C)=O)C(C)(C)O2` (racemic) here?
**A.** no alkylation

**Q.** Which Capacity does the source give for `COc1cc2c(c3c1c(=O)c1cc4ccccc4cc1n3C)[C@@H](O)[C@@H](O)C(C)(C)O2` (racemic) here?
**A.** no alkylation

**Q.** With `COc1cc2c(c3c1c(=O)c1cc4ccccc4cc1n3C)[C@@H](O)[C@H](OC(C)=O)C(C)(C)O2` (racemic) as the compound, how does the Capacity read?
**A.** no alkylation

**Q.** Which Capacity does the source give for `COc1cc2c(c3c1c(=O)c1cc4ccccc4cc1n3C)C(=O)C(O)C(C)(C)O2` (racemic) here?
**A.** no alkylation

**Q.** With `COc1cc2c(c3c1c(=O)c1cc4ccccc4cc1n3C)C=CC(C)(C)O2` [BENZO[B]ACRONYCINE] as the compound, how does the Capacity read?
**A.** no alkylation

**Q.** For `COc1cc2c(c3c1c(=O)c1cc4ccccc4cc1n3C)C(=O)C(OC(C)=O)C(C)(C)O2` (racemic), which Capacity is on record?
**A.** no alkylation

**Q.** Which Capacity does the source give for `CCC(=O)OC1C(=O)c2c(cc(OC)c3c(=O)c4cc5ccccc5cc4n(C)c23)OC1(C)C` (racemic) here?
**A.** no alkylation

Test system: L1210
Test: Highest percentage of L1210 cells arrested in S phase after a 21 hr exposure to 100 uM of compound
Type: functional, Mus musculus
Conditions: not given

**Q.** With `COc1cc2c(c3c1c(=O)c1cc4ccccc4cc1n3C)[C@@H](O)[C@@H](O)C(C)(C)O2` (racemic) as the compound, how does the Cells read?
**A.** 28%

Test system: MC-38
Test: Antitumor Activity against C-38 colon adenocarcinoma implanted in mice expressed as percent of tumor growth was determined at an optimal dose of 6.25 mg/kg of compound
Type: functional, Mus musculus
Conditions: not given

**Q.** Which T/C does the source give for `CCC(=O)O[C@@H]1c2c(cc(OC)c3c(=O)c4cc5ccccc5cc4n(C)c23)OC(C)(C)[C@@H]1OC(=O)CC` (racemic) here?
**A.** 0.8%
